Laboratory results from ChEMBL document CHEMBL1165970, “Design, synthesis and biological evaluation of trans 2-(thiophen-2-yl)vinyl heteroaromatic iodides” (2010).

Columns and labels:
MCF7 = test: Growth inhibition of human MCF7 cells after 3 days by MTT assay; format: functional; conditions: MCF7, 72 h
Procedure, shortened: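 MCF-7 mammary adenocarcinoma cells were grown in DMEM (1.0 g/L D-glucose) with 10% heat-inactivated FBS, 2 mM L-alanyl-L-glutamine and penicillin-streptomycin at 37 °C under 5% CO2. Compounds were added 24 h after plating (0.01–100 µM final), with untreated controls. After 3 days, MTT was read at 570 nm; each value is the mean of 8 wells. GI50 was calculated per NCI, 100×(T−T0)/(C−T0)=50.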

LNCaP = test: Growth inhibition of human LNCAP cells after 3 days by MTT assay; format: functional; conditions: 72 h
Procedure, shortened: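 LNCap prostate adenocarcinoma cells were grown in RPMI 1640 with 10% heat-inactivated FBS, 2 mM L-alanyl-L-glutamine and penicillin-streptomycin at 37 °C under 5% CO2. Cells were plated, then treated 24 h later at 0.01–100 µM final against untreated controls. MTT was read at 570 nm after 3 days, averaging 8 wells. GI50 was derived by the NCI formula 100×(T−T0)/(C−T0)=50.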

GI50 (MCF7) | GI50 (LNCaP) | Structure (SMILES) | LC50 (MCF7) | LC50 (LNCaP)
1.45 µM | 8.32 µM | Cn1cc[n+](C)c1/C=C/c1ccc(-c2ccccc2)s1 |  | 
1 µM | 20 µM | Cn1cc[n+](C)c1/C=C/c1cc(-c2ccccc2)cs1 |  | 
100 µM |  | Cn1cccc1/C=C/c1n(C)cc[n+]1C |  | 
15.1 µM |  | Cn1c(/C=C/c2cccc[n+]2C)cc2ccccc21 |  | 
4.68 µM | 6.03 µM | Cn1cc[n+](C)c1/C=C/c1ccc(-c2cccs2)s1 |  | 
14.5 µM |  | Cn1cc[n+](C)c1/C=C/c1ccc(Br)s1 |  | 
8.32 µM | 33.9 µM | C[n+]1ccccc1/C=C/c1ccc(-c2ccccc2)s1 |  | 

Structure (SMILES) | GI50 (MCF7) | GI50 (LNCaP) | LC50 (MCF7) | LC50 (LNCaP)
C[n+]1ccccc1/C=C/c1cc(-c2ccccc2)cs1 | 0.525 µM | 7.59 µM | 77.6 µM | 69.2 µM
